The record followed here is ChEMBL document CHEMBL3867488 (ACS Med Chem Lett, 2016).

The structures appear in SMILES notation.

Data set [1] concerns the target T1, Oxysterols receptor LXR-beta (Homo sapiens, UniProt P55055).
T1 sequence (P55055 whole entry): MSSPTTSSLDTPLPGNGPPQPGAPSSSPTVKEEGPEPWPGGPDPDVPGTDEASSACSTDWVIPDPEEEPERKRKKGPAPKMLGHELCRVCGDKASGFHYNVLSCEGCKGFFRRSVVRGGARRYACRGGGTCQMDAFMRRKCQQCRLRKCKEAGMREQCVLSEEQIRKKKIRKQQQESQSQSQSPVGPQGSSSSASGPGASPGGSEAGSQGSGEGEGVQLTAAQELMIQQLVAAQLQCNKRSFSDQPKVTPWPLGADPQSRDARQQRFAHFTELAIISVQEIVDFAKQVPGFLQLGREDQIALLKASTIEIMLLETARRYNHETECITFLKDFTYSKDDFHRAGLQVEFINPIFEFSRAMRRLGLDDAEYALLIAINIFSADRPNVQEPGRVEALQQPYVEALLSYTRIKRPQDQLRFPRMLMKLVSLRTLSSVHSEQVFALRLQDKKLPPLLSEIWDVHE
As to the kind of experiment: Agonist activity at LXR-beta in human whole blood assessed as ABCA1 gene induction by measuring ABCA1 mRNA level after 4 hrs by SYBR-Green dye-based Q-PCR analysis. It is filed as tissue-based.

Data set [2] deals with Retinoic acid receptor RXR-alpha/oxysterols receptor LXR-beta (Homo sapiens, UniProt P55055). Kind of data set: Displacement of [3H]-24,25-epoxycholesterol from human LXRbeta/RXRalpha expressed in baculovirus infected Sf9 cells by scintillation proximity analysis. In short, it runs like this:
(§1)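 Binding affinity measured using full-length LXRα–RXRα and LXRβ–RXRα heterodimers.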
On the technique in general: Displacement assays read how much labelled ligand stays bound in the presence of the test substance.

Data set [3] has as its target T2, Oxysterols receptor LXR-alpha (Homo sapiens, UniProt Q13133).
T2 sequence (Q13133 whole entry): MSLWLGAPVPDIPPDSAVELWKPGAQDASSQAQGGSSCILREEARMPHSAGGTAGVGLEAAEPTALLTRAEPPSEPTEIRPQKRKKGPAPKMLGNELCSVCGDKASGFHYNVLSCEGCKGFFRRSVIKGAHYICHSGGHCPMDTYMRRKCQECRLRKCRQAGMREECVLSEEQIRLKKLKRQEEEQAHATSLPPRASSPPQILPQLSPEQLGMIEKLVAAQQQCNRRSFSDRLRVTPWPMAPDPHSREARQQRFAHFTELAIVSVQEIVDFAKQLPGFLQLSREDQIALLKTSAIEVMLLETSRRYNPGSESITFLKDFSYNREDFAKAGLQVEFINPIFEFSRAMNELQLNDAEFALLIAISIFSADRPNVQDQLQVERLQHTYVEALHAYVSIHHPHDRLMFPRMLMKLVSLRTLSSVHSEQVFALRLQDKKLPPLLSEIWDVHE
Kind of data set: Agonist activity at human LXR-alpha expressed in African green monkey CV1 cells measured after 18 to 20 hrs by luciferase reporter gene assay. Format: cell-based, CV-1. Background: In a reporter assay the amount or activity of a reporter protein is the signal.

A short description of data set [4]: Half life in cynomolgus monkey at 0.25 mg/kg, iv administered as 10 mins infusion by LC/MS/MS analysis. Format: ADME, organism-based, Macaca fascicularis. To be noted: in vivo. An outline of the steps: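 Cynomolgus monkey intravenous PK, with n = 2 animals at the 0.25 mg/kg dose. Plasma clearance (mL/min/kg) and terminal t1/2 (h) derived from the plasma concentration–time profile.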

The target of data set [5] is T3, Oxysterols receptor LXR-beta (Homo sapiens) (UniProt P55055).
T3 sequence (whole entry): T1 sequence (P55055 whole entry)
As to the kind of experiment: Agonist activity at LXR-beta in human whole blood assessed as ABCA1 gene induction by measuring ABCA1 mRNA level after 4 hrs by SYBR-Green dye-based Q-PCR analysis relative to pan agonist 2-(4-(5-(5-cyano-1-(2,4-difluorobenzyl)-6-oxo-4-(trifluoromethyl)-1,6-dihydropyridin-2-yl)thiophen-2-yl)-3-methylphenyl)acetic acid. It is filed as tissue-based.

In data set [6] the target is T3, Oxysterols receptor LXR-beta (Homo sapiens). Kind of data set: Agonist activity at human LXR-beta expressed in African green monkey CV1 cells measured after 18 to 20 hrs by luciferase reporter gene assay relative to pan agonist 1-(2,4-difluorobenzyl)-2-oxo-6-(4-phenoxyphenyl)-4-(trifluoromethyl)-1,2-dihydropyridine-3-carbonitrile. It is filed as cell-based. The conditions noted are these: CV-1.

The target of data set [7] is T2, Oxysterols receptor LXR-alpha. Kind of data set: Agonist activity at human LXR-alpha expressed in African green monkey CV1 cells measured after 18 to 20 hrs by luciferase reporter gene assay relative to pan agonist 1-(2,4-difluorobenzyl)-2-oxo-6-(4-phenoxyphenyl)-4-(trifluoromethyl)-1,2-dihydropyridine-3-carbonitrile. Format: cell-based. The conditions noted are these: CV-1, human; read-out: Efficacy.

The target of data set [8] is T1, Oxysterols receptor LXR-beta. Kind of data set: Agonist activity at LXR-beta in human HeLa cells assessed as induction of ABCA1 by beta-galactosidase/luciferase reporter gene assay. It is filed as cell-based. In short, it runs like this: (§2)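 HeLa cells carrying endogenous LXRα and LXRβ receptors, transfected with an ABCA1 LXREx3 reporter construct; agonist-driven reporter induction measured.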

Data set [9] concerns the target T3, Oxysterols receptor LXR-beta (Homo sapiens). As to the kind of experiment: Agonist activity at LXR-beta in human HeLa cells assessed as induction of ABCA1 by beta-galactosidase/luciferase reporter gene assay relative to control. Format: cell-based. In short, it runs like this:
as §2

Data set [10] addresses T1, Oxysterols receptor LXR-beta. As to the kind of experiment: Agonist activity at human LXR-beta expressed in African green monkey CV1 cells measured after 18 to 20 hrs by luciferase reporter gene assay. It is filed as cell-based, CV-1.
Data set [11] deals with Retinoic acid receptor RXR-alpha/oxysterols receptor LXR-alpha (Homo sapiens, UniProt Q13133). Kind of data set: Displacement of [3H]-24,25-epoxycholesterol from human LXRalpha/RXRalpha expressed in baculovirus infected Sf9 cells by scintillation proximity analysis. In short, it runs like this:
as §1

Data set [12] has as its system Cynomolgus monkey. As to the kind of experiment: In vivo agonist activity at LXR-beta in cynomolgus monkey assessed as ABCG1 gene induction by measuring total RNA level at 3 mg/kg, po qd administered via gavage for 14 days measured after 5 to 6 hrs of last-dose relative to control. It is filed as functional, Macaca fascicularis. In short, it runs like this: (§3)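 Cynomolgus monkeys dosed daily for 14 days. ABCG1 mRNA induction measured in blood cells on day 14 and expressed as fold change. Plasma drug concentration taken about 5 h post-dose. Plasma triglycerides also measured against baseline, with significance by ANOVA.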

Data set [13] can be described thus: Plasma concentration in cynomolgus monkey at 1 mg/kg, po qd administered via gavage for 14 days measured after 5 hrs of last-dose by LC/MS/MS analysis. Format: ADME, organism-based, Macaca fascicularis. An outline of the steps: (§4)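 Cynomolgus monkeys dosed daily for 14 days. On day 14, plasma drug concentration was taken 5 h post-dose. Plasma triglycerides were expressed as % elevation over baseline, with significance tested by ANOVA (p < 0.05).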

A short description of data set [14]: Plasma concentration in cynomolgus monkey at 3 mg/kg, po qd administered via gavage for 14 days measured after 5 hrs of last-dose by LC/MS/MS analysis. It is filed as ADME, organism-based, Macaca fascicularis. In short, it runs like this: as §4
Data set [15] has as its system Cynomolgus monkey. Kind of data set: In vivo agonist activity at LXR-beta in cynomolgus monkey assessed as ABCG1 gene induction by measuring total RNA level at 1 mg/kg, po qd administered via gavage for 14 days measured after 5 to 6 hrs of last-dose relative to control. Format: functional, Macaca fascicularis. An outline of the steps: as §3
The nature of data set [16]: Apparent elimination half life in iv dosed cynomolgus monkey. It is filed as ADME, organism-based, Macaca fascicularis. The conditions noted are these: in vivo.
In data set [17] the target is Alpha-1-acid glycoprotein 1 (Homo sapiens, UniProt P02763). Kind of data set: Binding affinity to human alpha-1-AGP at 1 uM measured after 4 hrs by equilibrium dialysis method relative to control. Format: ADME. The conditions noted are these: isolated protein, 4 h, 1 µM.
Alpha-1-acid glycoprotein 1, sequence (P02763 whole entry): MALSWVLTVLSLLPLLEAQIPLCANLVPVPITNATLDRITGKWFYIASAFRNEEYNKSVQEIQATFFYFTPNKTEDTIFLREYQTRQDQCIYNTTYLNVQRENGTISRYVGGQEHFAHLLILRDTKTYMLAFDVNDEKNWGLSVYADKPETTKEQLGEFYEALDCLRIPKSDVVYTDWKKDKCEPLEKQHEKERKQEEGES
The species entered for data set [18] is Macaca fascicularis. As to the kind of experiment: Agonist activity at LXR-beta in cynomolgus monkey whole blood assessed as ABCA1 gene induction by measuring ABCA1 mRNA level after 4 hrs by SYBR-Green dye-based Q-PCR analysis relative to control. Format: tissue-based.
Data set [19] addresses T4, Nuclear receptor subfamily 1 group I member 2 (Homo sapiens, UniProt O75469).
T4 sequence (O75469 whole entry): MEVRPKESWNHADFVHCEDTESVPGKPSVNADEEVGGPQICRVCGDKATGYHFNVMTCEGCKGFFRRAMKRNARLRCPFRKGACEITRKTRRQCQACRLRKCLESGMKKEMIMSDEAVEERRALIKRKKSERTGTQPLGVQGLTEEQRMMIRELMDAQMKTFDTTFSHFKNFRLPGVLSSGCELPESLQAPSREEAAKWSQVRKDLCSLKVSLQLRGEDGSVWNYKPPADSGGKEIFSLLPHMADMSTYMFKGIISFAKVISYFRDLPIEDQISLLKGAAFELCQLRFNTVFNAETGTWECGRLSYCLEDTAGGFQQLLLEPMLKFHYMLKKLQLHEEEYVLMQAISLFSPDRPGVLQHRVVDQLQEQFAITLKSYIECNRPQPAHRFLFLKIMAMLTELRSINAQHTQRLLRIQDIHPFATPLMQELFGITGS
Kind of data set: Agonist activity at human PXR expressed in human HepG2 cells assessed as induction of CYP3A4 measured after 24 hrs by AlamarBlue dye-based luciferase reporter gene assay relative to control. To be noted: hepg2, 24 h. It is filed as cell-based. In general terms: Alamar Blue is a resazurin reagent that responds to reducing activity.

The nature of data set [20]: Agonist activity at LXR-beta in cynomolgus monkey whole blood assessed as ABCA1 gene induction by measuring ABCA1 mRNA level after 4 hrs by SYBR-Green dye-based Q-PCR analysis. Format: tissue-based. To be noted: Macaca fascicularis.
Data set [21] deals with Albumin (Homo sapiens, UniProt P02768). Kind of data set: Binding affinity to human serum albumin at 1 uM measured after 4 hrs by equilibrium dialysis method relative to control. Format: ADME. To be noted: isolated protein, 4 h, 1 µM.
Albumin, sequence (P02768 whole entry): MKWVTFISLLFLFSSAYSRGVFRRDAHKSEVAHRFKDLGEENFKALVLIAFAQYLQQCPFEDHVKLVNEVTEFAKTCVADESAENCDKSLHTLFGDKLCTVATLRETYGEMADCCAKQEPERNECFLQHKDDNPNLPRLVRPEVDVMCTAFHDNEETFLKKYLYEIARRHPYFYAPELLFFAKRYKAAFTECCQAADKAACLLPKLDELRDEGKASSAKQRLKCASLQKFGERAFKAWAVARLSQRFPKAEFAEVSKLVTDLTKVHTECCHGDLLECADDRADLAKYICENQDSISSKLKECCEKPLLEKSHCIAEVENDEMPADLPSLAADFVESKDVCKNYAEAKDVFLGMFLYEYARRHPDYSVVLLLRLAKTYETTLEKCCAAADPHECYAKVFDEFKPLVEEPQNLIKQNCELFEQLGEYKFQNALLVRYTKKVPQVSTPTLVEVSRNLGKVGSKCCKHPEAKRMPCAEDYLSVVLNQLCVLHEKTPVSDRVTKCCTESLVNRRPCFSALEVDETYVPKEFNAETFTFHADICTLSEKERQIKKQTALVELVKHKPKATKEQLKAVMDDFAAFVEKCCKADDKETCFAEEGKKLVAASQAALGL
For data set [22], the target named is T4, Nuclear receptor subfamily 1 group I member 2. Kind of data set: Agonist activity at human PXR expressed in human HepG2 cells assessed as induction of CYP3A4 measured after 24 hrs by AlamarBlue dye-based luciferase reporter gene assay. It is filed as cell-based.
Data set [23] can be described thus: Effect on plasma triglyceride level in cynomolgus monkey at 1 mg/kg, po qd administered via gavage for 14 days measured after 24 hrs of last-dose relative to base line. To be noted: in vivo. It is filed as ADME, organism-based, Macaca fascicularis. In short, it runs like this: as §4
The nature of data set [24]: Effect on plasma triglyceride level in cynomolgus monkey at 3 mg/kg, po qd administered via gavage for 14 days measured after 24 hrs of last-dose relative to base line. It is filed as ADME, organism-based, Macaca fascicularis. The conditions noted are these: in vivo. An outline of the steps:
as §4

As a reminder, the EC50 is the concentration at which the effect is half-maximal. Broadly, the Ki is a measure of affinity in units of concentration, obtained from inhibition or displacement.

Retinoic acid receptor RXR-alpha/oxysterols receptor LXR-beta, sequence (P19793 whole entry, one chain of several): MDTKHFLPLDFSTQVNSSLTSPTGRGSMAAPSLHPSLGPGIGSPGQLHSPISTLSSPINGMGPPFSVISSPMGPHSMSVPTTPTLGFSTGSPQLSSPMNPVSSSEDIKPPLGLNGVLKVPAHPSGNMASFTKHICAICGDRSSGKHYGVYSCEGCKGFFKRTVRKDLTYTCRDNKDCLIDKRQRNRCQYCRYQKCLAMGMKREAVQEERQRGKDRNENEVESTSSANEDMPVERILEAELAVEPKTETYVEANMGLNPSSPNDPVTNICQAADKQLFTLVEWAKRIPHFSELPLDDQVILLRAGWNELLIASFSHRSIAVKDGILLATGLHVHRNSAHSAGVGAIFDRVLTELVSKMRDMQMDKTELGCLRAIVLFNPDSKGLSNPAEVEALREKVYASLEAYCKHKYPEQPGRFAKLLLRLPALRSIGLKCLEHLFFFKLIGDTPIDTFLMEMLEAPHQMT
Retinoic acid receptor RXR-alpha/oxysterols receptor LXR-alpha, sequence (P19793 whole entry, one chain of several): as above

For the molecule `CC(C)(O)c1cn(-c2ccc(-c3ccc(CO)c(S(C)(=O)=O)c3)cc2)c(Cc2ccccc2Cl)n1`, the EC50 is 300 nM in [1], 100 nM in data set [3], 9 nM in data set [8] and 60 nM in [10]. Further, the inhibitory constant (Ki) in data set [2] was found to be 5 nM; in [11] it was 31 nM. This molecule yielded a t1/2 in data set [4] of 48 min. Moreover, the Efficacy in [5] came out at 72%; in data set [6], 50%; in data set [9] it was 54%. Also, in data set [7], the Emax worked out at 39%.
In the case of `CC(C)(O)c1cn(-c2ccc(-c3cc(F)c(CO)c(S(C)(=O)=O)c3)cc2)c(C(C)(C)c2cccc(F)c2Cl)n1`, the “fold change (FC)” value in data set [12] is recorded as 10; in [15], 4. Moreover, the concentration at 5 h in [13] turned out to be 85 nM; in data set [14] it was 310 nM. Also, the betat1/2(app) in [16] lay within 10 to 12 h. Besides, the PB was found to be 87.6% in data set [17] and 94.4% in data set [21]. In addition, the Efficacy in data set [18] is 29%; in data set [5], 34%; in [6], 68%; in data set [9], 16%. Moreover, the Activity is recorded as 85% in data set [19], 2% in data set [23] and 58% in [24]. The EC50 in data set [20] is 52 nM; in data set [22], 3000 nM. Further, the Emax in [7] is 12%.
